Test results from ChEMBL document CHEMBL3872265, “Structure-activity relationship of the inhibitory effects of flavonoids on nitric oxide production in RAW264.7 cells” (Bioorg Med Chem, 2017).

Assays:
[1] = tested on: RAW264.7; experiment: Inhibition of LPS/INF-gamma-stimulated nitric oxide production in mouse RAW264.7 cells measured after 16 hrs; format: functional, cell-based; details: RAW264.7, 16 h
Procedure, shortened: (§1)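 RAW264.7 murine macrophages were co-stimulated with LPS (100 ng/mL) plus IFN-γ (0.33 ng/mL) in the presence of test compound. Nitrite released into the medium was quantified by the Griess method as a measure of NO. Cell viability was read in parallel with AlamarBlue reagent.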

[2] = tested on: Peritoneal macrophage; experiment: Inhibition of LPS-stimulated nitric oxide production in ddy mouse peritoneal macrophages measured after 20 hrs by Greiss method; format: functional
[3] = tested on: RAW264.7; experiment: Inhibition of LPS-stimulated nitric oxide production in mouse RAW264.7 cells by Greiss method; format: functional, cell-based
Procedure, shortened: (§2)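 This variant stimulated RAW264.7 murine macrophages with LPS alone, without IFN-γ, in the presence of test compound. Released nitrite was measured by the Griess method to quantify NO production. Cell viability was assessed with AlamarBlue reagent.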

[4] = tested on: RAW264.7; experiment: Inhibition of LPS/INF-gamma-stimulated nitric oxide production in mouse RAW264.7 cells by Greiss method; format: functional, cell-based; procedure, shortened: as §1
[5] = Cytotoxicity against LPS-stimulated mouse RAW264.7 cells assessed as cell viability at 100 uM by alamar blue assay relative to control; format: toxicity; details: LPS-stimulated RAW264.7 cells, read-out: Activity; procedure, shortened: as §2
[6] = Cytotoxicity against LPS/INF-gamma-stimulated mouse RAW264.7 cells assessed as cell viability at 100 uM by alamar blue assay relative to control; format: toxicity; details: LPS/INF-gamma-stimulated RAW264.7 cells, read-out: Activity; procedure, shortened: as §1

| IC50 [1] [µM] | IC50 [2] [µM] | Compound | further results |
| --- | --- | --- | --- |
| 12 |  | O=C1C[C@@H](c2cc(O)cc(O)c2)Oc2cc(O)cc(O)c21 |  |
|  | 14 | O=c1cc(-c2ccc(O)cc2)oc2cc(O)ccc12 |  |
| > 100 |  | O=C1C[C@@H](c2cc(O)c(O)c(O)c2)Oc2cc(O)ccc21 |  |
| 14 |  | COc1c(O)cc(-c2oc3cc(O)ccc3c(=O)c2O)cc1O |  |
| 14 | 7.7 | O=c1cc(-c2ccc(O)cc2)oc2cc(O)cc(O)c12 [APIGENIN] |  |
| > 100 |  | O=C1c2c(O)cc(O)cc2O[C@H](c2ccc(O)cc2)[C@H]1O [DIHYDROKAEMPFEROL] |  |
|  | 8.9 | COc1ccc(-c2cc(=O)c3c(O)cc(O)cc3o2)cc1O [DIOSMETIN] | IC50 [3]: 16.7 µM; IC50 [4]: 32.2 µM |
|  | > 100 | O=C1C[C@@H](c2ccc(O)c(O)c2)Oc2cc(O)cc(O)c21 [ERIODICTYOL] |  |
|  | 84 | COc1c(O)cc(-c2oc3cc(O)cc(O)c3c(=O)c2O)cc1O [MEARNSETIN] |  |
| 42 |  | O=c1c(O)c(-c2cc(O)c(O)c(O)c2)oc2cc(O)ccc12 [ROBINETIN] |  |
|  | 25 | COc1ccc(-c2oc3cc(O)cc(O)c3c(=O)c2O)cc1O [TAMARIXETIN] |  |

Second part, the molecule before the results:

| Compound | IC50 [1] [µM] | IC50 [2] [µM] | further results |
| --- | --- | --- | --- |
| O=c1cc(-c2ccc(O)c(O)c2)oc2cc(O)ccc12 |  | 26 |  |
| COc1c(O)cc([C@H]2Oc3cc(O)ccc3C(=O)[C@@H]2O)cc1O | > 100 |  |  |
| COc1cc(-c2cc(=O)c3c(O)cc(O)cc3o2)cc(O)c1OC |  |  | IC50 [3]: 6.9 µM; IC50 [4]: 18.2 µM; viability at 100 µM [5]: 106%; viability at 100 µM [6]: 96% |
| COc1cc(-c2oc3cc(O)ccc3c(=O)c2O)cc(OC)c1O | 63 |  |  |
| COc1c(O)cc(-c2cc(=O)c3c(O)cc(O)cc3o2)cc1O |  |  | IC50 [3]: 37 µM; IC50 [4]: 59.3 µM; viability at 100 µM [5]: 112%; viability at 100 µM [6]: 119% |
| COc1cc([C@H]2Oc3cc(O)ccc3C(=O)[C@@H]2O)cc(OC)c1O | > 100 |  |  |
| O=C1c2ccc(O)cc2O[C@H](c2cc(O)c(O)c(O)c2)[C@H]1O | > 100 |  |  |
| COc1ccc(-c2cc(=O)c3c(O)cc(O)cc3o2)cc1OC |  |  | IC50 [3]: 5 µM; IC50 [4]: 17 µM; viability at 100 µM [5]: 112%; viability at 100 µM [6]: 109% |
| COc1ccc(-c2cc(=O)c3c(O)cc(O)cc3o2)cc1 [ACACETIN] |  |  | IC50 [3]: 27.7 µM; IC50 [4]: 53.7 µM; viability at 100 µM [5]: 99%; viability at 100 µM [6]: 115% |
| O=c1c(O)c(-c2ccc(O)cc2)oc2cc(O)cc(O)c12 [KAEMPFEROL] | 15 | 29 | IC50 [3]: 13.4 µM; IC50 [4]: 17 µM; viability at 100 µM [5]: 141%; viability at 100 µM [6]: 138% |
| O=C1C[C@@H](c2ccc(O)cc2)Oc2cc(O)ccc21 [LIQUIRTIGENIN] |  | 85 |  |
| O=c1cc(-c2ccc(O)c(O)c2)oc2cc(O)cc(O)c12 [LUTEOLIN] |  | 20 |  |
| O=c1c(O)c(-c2cc(O)c(O)c(O)c2)oc2cc(O)cc(O)c12 [MYRICETIN] |  | 99 |  |
| O=C1C[C@@H](c2ccc(O)cc2)Oc2cc(O)cc(O)c21 [NARINGENIN] | 60 |  |  |
| O=c1c(O)c(-c2ccc(O)c(O)c2)oc2cc(O)cc(O)c12 [QUERCETIN] |  | 36 |  |
| COc1cc(-c2cc(=O)c3c(O)cc(O)cc3o2)cc(OC)c1O [TRICIN] | 8 |  |  |
